Measured values collected from several papers.
Compare with care: the assays were run in different laboratories.
Cell line: SK-OV-3

With `COc1ccc(C(=O)/C=C/c2cccnc2)cc1S(N)(=O)=O` the GI50 was 16.6 µM (cell growth or viability; SRB; 48 h).
With `NC(=O)c1cccc2cn(-c3ccc([C@@H]4CCCNC4)cc3)nc12` the IC50 was 5.34 µM (colony formation).
`COc1cccc(Oc2ccccc2NC(=O)CNC(=O)c2cccc3ccccc23)c1` gave a GI50 of 0.49 µM (cell growth or viability; SRB; 48 h).
`COc1ccc(C(=O)/C=C/c2ccc3ccccc3c2)cc1S(N)(=O)=O` gave a GI50 of 4.9 µM (cell growth or viability; SRB; 48 h).
With `Cc1ccc(-c2ccc(O)cc2)c(C(=C2C=CC(=O)C=C2)c2ccc(O)cc2)c1C#Cc1ccc(O)cc1` the IC50 was 18.6 µM (cell growth or viability; MTT; 48 h).
With `COc1ccc(C(=O)/C=C/c2cccc3ccccc23)cc1S(N)(=O)=O` the GI50 was 3.7 µM (cell growth or viability; SRB; 48 h).
With `O=C1Nc2ccccc2C1=NNc1nnc2n1N=C(c1ccccc1)CS2` the inhibition was 11% (cell growth or viability; SRB; 10 µM).
The GI50 of `COc1cc(-c2ccc(-c3ccc(C(=N)N)nc3)s2)cc(OC)c1OC` is reported as 13.1 µM (cell growth or viability; SRB).
`C[C@]12CC[C@@H]3c4ccc(O)cc4CC[C@H]3[C@@H]1CC[C@@H]2O` has an EC50 of 18.1 µM (cell growth or viability; ATP luminescence; 72 h).
With `COc1ccc(C(=O)/C=C/c2ccccc2Br)cc1S(N)(=O)=O` the inhibition was 30% (cell growth or viability; SRB; 10 µM).
`COc1ccc(-c2ccc(-c3ccc(C(=N)N)nc3)s2)cc1` has a GI50 of 1.7 µM (cell growth or viability; SRB).
`Cn1ncnc1[C@H]1c2n[nH]c(=O)c3cc(F)cc(c23)N[C@@H]1c1ccc(F)cc1` has an IC50 of 0.0234 µM (colony formation).
`COc1ccc(C(=O)/C=C/c2ccc(Cl)c(Cl)c2)cc1S(N)(=O)=O` has a GI50 of 5.5 µM (cell growth or viability; SRB; 48 h).
`CC(C)C[C@H](NC(=O)[C@H](Cc1ccccc1)NC(=O)c1cnccn1)B(O)O` has an IC50 of 0.025 µM (cell growth or viability; ATP luminescence).
With `COc1cc(CNC(=O)CCCC/C=C/C(C)C)ccc1O` the IC50 was 22 µM (cell growth or viability; SRB).
For `COc1ccc(C(=O)/C=C/c2cccc(Cl)c2)cc1S(N)(=O)=O`, the GI50 was 6.2 µM (cell growth or viability; SRB; 48 h).
With `COc1cc(CNC(=O)CCCC/C=C/C(C)C)ccc1OCc1cn(-c2ccc(C(F)(F)F)cc2)nn1` the IC50 was 10.6 µM (cell growth or viability; SRB).
For `S=C([S][Au-][P+](CCCCCC[P+]([Au-][S]C(=S)n1cccn1)(c1ccccc1)c1ccccc1)(c1ccccc1)c1ccccc1)n1cccn1`, the GI50 was 2.06 µM (cell growth or viability).
`C#C[C@@]1(O)[C@@H](CO)O[C@@H](n2cc(Cl)c3c(N)ncnc32)[C@@H]1O` gave a GI50 of 0.119 µM (cell growth or viability; SRB).
